From PMC10759213 (RSC Advances, 2024)

test system: not listed separately; experiment: DPPH radical scavenging antioxidant assay; conditions: DPPH
How it was run: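 Test sample mixed with ethanolic DPPH radical solution (300 μM before mixing), incubated at 37 °C for 30 min, and absorbance read at 515 nm. Percent radical inhibition was calculated against a DMSO negative control, with ascorbic acid as the standard. EC50 is the sample concentration (μg ml−1) needed to scavenge 50% of DPPH.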

| SMILES | Antioxidant activity (in words) |
| --- | --- |
| c1ccc2cc3[nH]c(-c4c[nH]c5ccccc45)nc3cc2c1 [Compound 1, 2-(1H-Indol-3-yl)-1H-naphtho[2,3-d]imidazole] | excellent antioxidant activity |
| COc1cc(-c2nc3cc4ccccc4cc3[nH]2)ccc1OC(C)=O [Compound 3, 2-Methoxy-4-(1H-naphtho[2,3-d]imidazol-2-yl)phenyl acetate] | excellent antioxidant activity |
| COc1ccc(-c2nc3cc4ccccc4cc3[nH]2)cc1O [Compound 6, 2-Methoxy-5-(1H-naphtho[2,3-d]imidazol-2-yl) phenol] | excellent antioxidant activity |
| COc1ccc(Br)c(-c2nc3cc4ccccc4cc3[nH]2)c1O [Compound 11, 3-Bromo-6-methoxy-2-(1H-naphtho[2,3-d]imidazol-2-yl)phenol] | excellent antioxidant activity |
| Brc1cccc(-c2nc3cc4ccccc4cc3[nH]2)c1 [Compound 15, 2-(3-Bromophenyl)-1H-naphtho[2,3-d]imidazole] | excellent antioxidant activity |

same assay, conditions: DPPH 300 μM, 37 °C, 30 minutes

| SMILES | Antioxidant activity % Inhibition ± SD [%] |
| --- | --- |
| O=C1O[C@H]([C@@H](O)CO)C(O)=C1O [Ascorbic acid, reference compound] | 80 |
| c1ccc2cc3[nH]c(-c4c[nH]c5ccccc45)nc3cc2c1 [Compound 1, 2-(1H-Indol-3-yl)-1H-naphtho[2,3-d]imidazole] | 71.1 ± 0.01 |
| CCOc1ccc(-c2nc3cc4ccccc4cc3[nH]2)cc1OC [Compound 2, 2-(4-Ethoxy-3-methoxyphenyl)-1H-naphtho[2,3-d]imidazole] | 43 ± 0.01 |
| COc1cc(-c2nc3cc4ccccc4cc3[nH]2)ccc1OC(C)=O [Compound 3, 2-Methoxy-4-(1H-naphtho[2,3-d]imidazol-2-yl)phenyl acetate] | 67.4 ± 0.01 |
| Oc1ccc(Cl)cc1-c1nc2cc3ccccc3cc2[nH]1 [Compound 4, 4-Chloro-2-(1H-naphtho[2,3-d]imidazol-2yl)phenol] | 29 ± 0.01 |
| COc1cc(-c2nc3cc4ccccc4cc3[nH]2)cc(OC)c1O [Compound 5, 2,6-Dimethoxy-4-(1H-naphtho[2,3-d]imidazol-2-yl)phenol] | 12 ± 0.01 |
| COc1ccc(-c2nc3cc4ccccc4cc3[nH]2)cc1O [Compound 6, 2-Methoxy-5-(1H-naphtho[2,3-d]imidazol-2-yl) phenol] | 71 ± 0.01 |
| CCOc1cc(-c2nc3cc4ccccc4cc3[nH]2)ccc1OC [Compound 7, 2-(3-Ethoxy-4-methoxyphenyl)-1H-naphtho[2,3-d]imidazole] | 57.8 ± 0.01 |
| c1csc(-c2nc3cc4ccccc4cc3[nH]2)c1 [Compound 8, 2-(Thiophen-2-yl)-1H-naphtho[2,3-d]imidazole] | 32 ± 0.01 |
| COc1ccc(-c2nc3cc4ccccc4cc3[nH]2)cc1OC [Compound 9, 2-(3,4-Dimethoxyphenyl)-1H-naphtho[2,3-d]imidazole] | 57.8 ± 0.02 |
| Oc1ccc(-c2nc3cc4ccccc4cc3[nH]2)c(O)c1O [Compound 10, 4-(1H-Naphtho[2,3-d]imidazol-2-yl)benzene-1,2,3-triol] | 57.9 ± 0.02 |
| COc1ccc(Br)c(-c2nc3cc4ccccc4cc3[nH]2)c1O [Compound 11, 3-Bromo-6-methoxy-2-(1H-naphtho[2,3-d]imidazol-2-yl)phenol] | 71.1 ± 0.01 |
| c1ccc(-c2nc3cc4ccccc4cc3[nH]2)cc1 [Compound 12, 2-Phenyl-1H-naphtho[2,3-d]imidazole] | 43 ± 0.01 |
| COc1cc(-c2nc3cc4ccccc4cc3[nH]2)c(OC)cc1Br [Compound 13, 2-(4-Bromo-2,5-dimethoxyphenyl)-1H-naphtho[2,3-d]imidazole] | 57.7 ± 0.01 |
| Fc1cc(Br)ccc1-c1nc2cc3ccccc3cc2[nH]1 [Compound 14, 2-(4-Bromo-2-fluorophenyl)-1H-naphtho[2,3-d]imidazole] | 23 ± 0.01 |
| Brc1cccc(-c2nc3cc4ccccc4cc3[nH]2)c1 [Compound 15, 2-(3-Bromophenyl)-1H-naphtho[2,3-d]imidazole] | 69.3 ± 0.01 |

same assay, conditions: concentration required to scavenge 50% of DPPH

| SMILES | Antioxidant activity EC50 [µg/mL] |
| --- | --- |
| O=C1O[C@H]([C@@H](O)CO)C(O)=C1O [Ascorbic acid, reference compound] | 8.3 |
| c1ccc2cc3[nH]c(-c4c[nH]c5ccccc45)nc3cc2c1 [Compound 1, 2-(1H-Indol-3-yl)-1H-naphtho[2,3-d]imidazole] | 37.5 |
| COc1cc(-c2nc3cc4ccccc4cc3[nH]2)ccc1OC(C)=O [Compound 3, 2-Methoxy-4-(1H-naphtho[2,3-d]imidazol-2-yl)phenyl acetate] | 75 |

Other lines, results leading:

| Antioxidant activity EC50 [µg/mL] | SMILES |
| --- | --- |
| 37.5 | COc1ccc(-c2nc3cc4ccccc4cc3[nH]2)cc1O [Compound 6, 2-Methoxy-5-(1H-naphtho[2,3-d]imidazol-2-yl) phenol] |
| 100 | CCOc1cc(-c2nc3cc4ccccc4cc3[nH]2)ccc1OC [Compound 7, 2-(3-Ethoxy-4-methoxyphenyl)-1H-naphtho[2,3-d]imidazole] |
| 100 | COc1ccc(-c2nc3cc4ccccc4cc3[nH]2)cc1OC [Compound 9, 2-(3,4-Dimethoxyphenyl)-1H-naphtho[2,3-d]imidazole] |
| 100 | Oc1ccc(-c2nc3cc4ccccc4cc3[nH]2)c(O)c1O [Compound 10, 4-(1H-Naphtho[2,3-d]imidazol-2-yl)benzene-1,2,3-triol] |
| 37.5 | COc1ccc(Br)c(-c2nc3cc4ccccc4cc3[nH]2)c1O [Compound 11, 3-Bromo-6-methoxy-2-(1H-naphtho[2,3-d]imidazol-2-yl)phenol] |
| 100 | COc1cc(-c2nc3cc4ccccc4cc3[nH]2)c(OC)cc1Br [Compound 13, 2-(4-Bromo-2,5-dimethoxyphenyl)-1H-naphtho[2,3-d]imidazole] |
| 75 | Brc1cccc(-c2nc3cc4ccccc4cc3[nH]2)c1 [Compound 15, 2-(3-Bromophenyl)-1H-naphtho[2,3-d]imidazole] |

biological target: urease (Canavalia ensiformis, UniProt P07374); experiment: In vitro urease inhibition assay; format: biochemical; conditions: not given
Sequence (P07374 whole entry, looked up): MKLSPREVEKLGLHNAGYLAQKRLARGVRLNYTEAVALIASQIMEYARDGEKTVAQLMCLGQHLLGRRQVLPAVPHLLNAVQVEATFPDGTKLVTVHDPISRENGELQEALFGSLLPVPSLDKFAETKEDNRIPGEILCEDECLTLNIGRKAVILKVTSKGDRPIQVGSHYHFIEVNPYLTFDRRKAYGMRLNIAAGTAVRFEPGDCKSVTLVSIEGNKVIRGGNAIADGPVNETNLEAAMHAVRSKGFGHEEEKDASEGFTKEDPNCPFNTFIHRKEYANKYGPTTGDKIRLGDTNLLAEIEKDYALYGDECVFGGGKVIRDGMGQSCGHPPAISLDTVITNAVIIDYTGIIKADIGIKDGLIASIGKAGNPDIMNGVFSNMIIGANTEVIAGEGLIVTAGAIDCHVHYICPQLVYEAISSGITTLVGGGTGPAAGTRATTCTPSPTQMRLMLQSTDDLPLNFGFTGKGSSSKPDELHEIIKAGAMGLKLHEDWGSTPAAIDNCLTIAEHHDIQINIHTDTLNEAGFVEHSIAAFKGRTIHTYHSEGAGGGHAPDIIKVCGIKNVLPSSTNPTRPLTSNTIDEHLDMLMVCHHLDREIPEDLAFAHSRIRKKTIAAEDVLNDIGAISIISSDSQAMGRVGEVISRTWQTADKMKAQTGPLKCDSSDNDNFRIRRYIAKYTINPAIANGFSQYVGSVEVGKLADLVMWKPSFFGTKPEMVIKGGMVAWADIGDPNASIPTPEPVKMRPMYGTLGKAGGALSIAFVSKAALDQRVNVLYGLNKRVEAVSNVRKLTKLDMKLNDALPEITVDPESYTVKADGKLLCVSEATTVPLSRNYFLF

| SMILES | IC50 [µM] |
| --- | --- |
| c1ccc2cc3[nH]c(-c4c[nH]c5ccccc45)nc3cc2c1 [Compound 1, 2-(1H-Indol-3-yl)-1H-naphtho[2,3-d]imidazole] | 92.3 ± 0.2 |
| CCOc1ccc(-c2nc3cc4ccccc4cc3[nH]2)cc1OC [Compound 2, 2-(4-Ethoxy-3-methoxyphenyl)-1H-naphtho[2,3-d]imidazole] | 73.5 ± 0.65 |
| COc1cc(-c2nc3cc4ccccc4cc3[nH]2)ccc1OC(C)=O [Compound 3, 2-Methoxy-4-(1H-naphtho[2,3-d]imidazol-2-yl)phenyl acetate] | 56.3 ± 0.78 |
| Oc1ccc(Cl)cc1-c1nc2cc3ccccc3cc2[nH]1 [Compound 4, 4-Chloro-2-(1H-naphtho[2,3-d]imidazol-2yl)phenol] | 34.2 ± 0.72 |

Other lines, results leading:

| IC50 [µM] | SMILES |
| --- | --- |
| 86.4 ± 0.78 | c1csc(-c2nc3cc4ccccc4cc3[nH]2)c1 [Compound 8, 2-(Thiophen-2-yl)-1H-naphtho[2,3-d]imidazole] |
| 67.14 ± 0.67 | COc1ccc(-c2nc3cc4ccccc4cc3[nH]2)cc1OC [Compound 9, 2-(3,4-Dimethoxyphenyl)-1H-naphtho[2,3-d]imidazole] |
| 42.4 ± 0.65 | COc1ccc(Br)c(-c2nc3cc4ccccc4cc3[nH]2)c1O [Compound 11, 3-Bromo-6-methoxy-2-(1H-naphtho[2,3-d]imidazol-2-yl)phenol] |

same assay, conditions: read-out: Urease inhibition IC50 ± SD; indophenol method, 15 min at 30 °C, pH 8.2; triplicate

| IC50 [µM] | SMILES |
| --- | --- |
| 37 | CC(=O)NO [Acetohydroxamic acid, reference compound] |
